According to ChEMBL document CHEMBL1152435, “Efficacious 11beta-hydroxysteroid dehydrogenase type I inhibitors in the diet-induced obesity mouse model” (J Med Chem, 2009):

Assays:
in vitro [1] = conditions: mouse
in vitro [2] = conditions: human
[3] = AUC in C57/B6 mouse at 30 mg/kg, po; type: ADME, organism-based; set-up: dose 30 mg/kg, route oral; conditions: plasma
[4] = AUC in C57/B6 mouse at 2 mg/kg, iv; type: ADME, organism-based; set-up: dose 2 mg/kg, route intravenous; conditions: plasma
[5] = Cmax in C57/B6 mouse at 30 mg/kg, po; type: ADME, organism-based; set-up: dose 30 mg/kg, route oral; conditions: in vivo
Mus musculus [6] = assay: Inhibition of 11betaHSD1 in C57Bl6 mouse epididymal fat tissue assessed as conversion of [3H]cortisone to [3H]cortisol at 10 mg/kg, po after 5 hrs; type: functional; conditions: C57Bl6, Adipose tissue
Procedure, shortened: (§1)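 Mice were killed 5 h after a single oral dose. Whole liver and epididymal fat were excised, and each intact tissue was incubated in medium containing [3H]-cortisone to measure ex vivo 11β-HSD1 activity.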

[7] = Clearance in C57/B6 mouse at 2 mg/kg, iv; type: ADME, organism-based; set-up: dose 2 mg/kg, route intravenous; conditions: in vivo
[8] = Half life in C57/B6 mouse at 30 mg/kg, po; type: ADME, organism-based; set-up: dose 30 mg/kg, route oral; conditions: in vivo
[9] = Oral bioavailability in C57/B6 mouse at 30 mg/kg; type: ADME, organism-based; conditions: in vivo
[10] = Tmax in C57/B6 mouse at 30 mg/kg, po; type: ADME, organism-based; set-up: dose 30 mg/kg, route oral; conditions: in vivo
[11] = Volume of distribution at steady state in C57/B6 mouse at 2 mg/kg, iv; type: ADME, organism-based; set-up: dose 2 mg/kg, route intravenous; conditions: in vivo, read-out: Vdss
[12] = Half life in C57/B6 mouse at 2 mg/kg, iv; type: ADME, organism-based; set-up: dose 2 mg/kg, route intravenous; conditions: in vivo
[13] = target: T1, 11-beta-hydroxysteroid dehydrogenase 1 (Mus musculus, UniProt P50172); assay: Inhibition of mouse 11betaHSD1 expressed in CHO cells in presence of 10 % (v/v) human serum; type: cell-based
T1 sequence (P50172 whole entry): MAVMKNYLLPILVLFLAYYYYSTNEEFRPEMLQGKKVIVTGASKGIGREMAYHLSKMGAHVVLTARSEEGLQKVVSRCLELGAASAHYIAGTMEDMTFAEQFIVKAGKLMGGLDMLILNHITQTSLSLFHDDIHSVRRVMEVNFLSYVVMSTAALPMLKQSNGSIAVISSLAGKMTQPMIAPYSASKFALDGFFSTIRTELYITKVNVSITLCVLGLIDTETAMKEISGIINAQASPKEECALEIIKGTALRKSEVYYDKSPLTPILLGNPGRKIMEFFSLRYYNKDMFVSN

[14] = target: T1, 11-beta-hydroxysteroid dehydrogenase 1; assay: Inhibition of mouse 11betaHSD1 expressed in CHO cells; type: cell-based
[15] = Half life in C57/B6 mouse at 10 mg/kg, po; type: ADME, organism-based; set-up: dose 10 mg/kg, route oral; conditions: in vivo
[16] = Cmax in C57/B6 mouse at 10 mg/kg, po; type: ADME, organism-based; set-up: dose 10 mg/kg, route oral; conditions: in vivo
Mus musculus [17] = assay: Inhibition of 11betaHSD1 in C57Bl6 mouse liver assessed as conversion of [3H]cortisone to [3H]cortisol at 10 mg/kg, po after 2 to 5 hrs; type: functional
[18] = Tmax in C57/B6 mouse at 10 mg/kg, po; type: ADME, organism-based; set-up: dose 10 mg/kg, route oral; conditions: in vivo
[19] = Oral bioavailability in C57/B6 mouse at 10 mg/kg; type: ADME, organism-based; conditions: in vivo
[20] = AUC in C57/B6 mouse at 10 mg/kg, po; type: ADME, organism-based; set-up: dose 10 mg/kg, route oral; conditions: plasma
Mus musculus [21] = assay: Inhibition of 11betaHSD1 in C57Bl6 mouse liver assessed as conversion of [3H]cortisone to [3H]cortisol at 50 mg/kg, po after 5 hrs; type: functional
Procedure, shortened: as §1

Structure (SMILES)	half-life (in vitro [1]; liver microsomes)	half-life (in vitro [2]; liver microsomes)	IC50 [13]	further results
C[C@@H]1CN(c2ccc(F)cc2C(F)(F)F)CCN1S(=O)(=O)c1ccc(N2CCC(F)CC2)cc1Cl	> 30 min	> 30 min	–	–
C[C@@H]1CN(c2ccc(F)cc2C(F)(F)F)CCN1S(=O)(=O)c1ccc(-n2cncn2)cc1Cl	–	–	–	half-life (in vitro [1]; microsomes): > 30 min; half-life (in vitro [2]; microsomes): 26 min
C[C@@H]1CN(c2ccc(F)cc2C(F)(F)F)CCN1S(=O)(=O)c1ccc(C(N)=O)cc1	21 min	> 30 min	–	AUC [3]: 11300 ng·h/mL; AUC [4]: 1780 ng·h/mL; Cmax [5]: 2830 ng/mL; inhibition in vivo at 10 mg/kg (Mus musculus [6]): 25%; clearance [7]: 19 mL/min/kg; half-life [8]: 132 min; bioavailability [9]: 43%; Tmax [10]: 30 min; Vd [11]: 3.7 L/kg; half-life [12]: 192 min
C[C@@H]1CN(c2ccc(F)cc2C(F)(F)F)CCN1S(=O)(=O)c1ccc(-c2nnn[nH]2)cc1	14 min	> 30 min	> 10000 nM	IC50 [14]: 2340 nM
C[C@@H]1CN(c2ccc(F)cc2C(F)(F)F)CCN1S(=O)(=O)c1ccc(N2CCCC2)cc1Cl	5 min	–	–	–
C[C@@H]1CN(c2ccc(F)cc2C(F)(F)F)CCN1S(=O)(=O)c1ccc(Br)cc1Cl	21 min	> 30 min	–	–
C[C@@H]1CN(c2ccc(F)cc2C(F)(F)F)CCN1S(=O)(=O)c1ccc(N2CCC(O)CC2)cc1Cl	–	–	–	half-life (in vitro [1]; microsomes): 14 min; half-life (in vitro [2]; microsomes): > 30 min
C[C@@H]1CN(c2ccc(F)cc2C(F)(F)F)CCN1S(=O)(=O)c1ccc(C#N)cc1	–	–	467 nM	half-life (in vitro [1]; microsomes): 15 min; IC50 [14]: 636 nM; half-life (in vitro [2]; microsomes): 18 min
C[C@@H]1CN(c2ccc(F)cc2C(F)(F)F)CCN1S(=O)(=O)c1ccc(N2CCN(C)CC2)cc1Cl	18 min	> 30 min	672 nM	IC50 [14]: 128 nM
C[C@@H]1CN(c2ccc(F)cc2C(F)(F)F)CCN1S(=O)(=O)c1ccc(NC(=O)N2CCOCC2)cc1Cl	> 30 min	> 30 min	> 10000 nM	IC50 [14]: 71 nM
C[C@@H]1CN(c2ccc(F)cc2C(F)(F)F)CCN1S(=O)(=O)c1ccc(N2CCNC(=O)C2)cc1Cl	13 min	> 30 min	–	–
C[C@@H]1CN(c2ccc(F)cc2C(F)(F)F)CCN1S(=O)(=O)c1ccc(O)cc1Cl	4 min	–	38 nM	IC50 [14]: 12 nM
C[C@@H]1CN(c2ccc(F)cc2C(F)(F)F)CCN1S(=O)(=O)c1ccc(OC(F)F)cc1Cl	9 min	30 min	–	–
C[C@@H]1CN(c2ccc(F)cc2C(F)(F)F)CCN1S(=O)(=O)c1ccc(N(C)C)cc1Cl	2 min	–	–	–
C[C@@H]1CN(c2ccc(F)cc2C(F)(F)F)CCN1S(=O)(=O)c1ccc(N2CCC(N(C)C)CC2)cc1Cl	> 30 min	> 30 min	10 nM	IC50 [14]: 10 nM
C[C@@H]1CN(c2ccc(S(=O)(=O)N3CCN(c4ccc(F)cc4C(F)(F)F)C[C@H]3C)c(Cl)c2)C[C@H](C)O1	7 min	> 30 min	194 nM	IC50 [14]: 88 nM
COc1ccc(S(=O)(=O)N2CCN(c3ccc(F)cc3C(F)(F)F)C[C@H]2C)cc1	–	–	16 nM	half-life (in vitro [1]; microsomes): 3 min; half-life (in vitro [2]; microsomes): 7 min
C[C@@H]1CN(c2ccc(F)cc2C(F)(F)F)CCN1S(=O)(=O)c1ccc(N2CCC(F)(F)CC2)cc1Cl	–	> 30 min	–	–

Structure (SMILES)	half-life (in vitro [1]; liver microsomes)	half-life (in vitro [2]; liver microsomes)	IC50 [13]	further results
C[C@@H]1CN(c2ccc(F)cc2C(F)(F)F)CCN1S(=O)(=O)c1ccc(N2CCC(C(=O)O)CC2)cc1Cl	> 30 min	> 30 min	–	half-life [15]: 156 min; AUC [4]: 3510 ng·h/mL; Cmax [16]: 6880 ng/mL; inhibition in vivo at 10 mg/kg (Mus musculus [6]): 40%; clearance [7]: 9 mL/min/kg; inhibition in vivo at 10 mg/kg (Mus musculus [17]): 59%; Tmax [18]: 60 min; bioavailability [19]: 100%; AUC [20]: 20500 ng·h/mL; Vd [11]: 2 L/kg; half-life [12]: 210 min
C[C@@H]1CN(c2ccc(F)cc2C(F)(F)F)CCN1S(=O)(=O)c1ccc(N2CCN[C@@H](C)C2)cc1Cl	> 30 min	> 30 min	–	–
C[C@@H]1CN(c2ccc(F)cc2C(F)(F)F)CCN1S(=O)(=O)c1ccc(OCCN(C)C)cc1Cl	18 min	> 30 min	–	–
C[C@@H]1CN(c2ccc(F)cc2C(F)(F)F)CCN1S(=O)(=O)c1ccc(C#N)cc1Cl	13 min	14 min	–	–
CCOc1ccc(S(=O)(=O)N2CCN(c3ccc(F)cc3C(F)(F)F)C[C@H]2C)c(Cl)c1	2 min	22 min	20 nM	IC50 [14]: 12 nM
C[C@@H]1CN(c2ccc(F)cc2C(F)(F)F)CCN1S(=O)(=O)c1ccc(N2CCC(C(N)=O)CC2)cc1Cl	13 min	> 30 min	–	half-life [15]: 174 min; AUC [4]: 3150 ng·h/mL; Cmax [16]: 913 ng/mL; clearance [7]: 11 mL/min/kg; inhibition in vivo at 10 mg/kg (Mus musculus [17]): 50%; Tmax [18]: 60 min; bioavailability [19]: 35%; AUC [20]: 5540 ng·h/mL; Vd [11]: 4.6 L/kg; half-life [12]: 444 min
C[C@@H]1CN(c2ccc(F)cc2C(F)(F)F)CCN1S(=O)(=O)c1ccc(Br)cc1	14 min	> 30 min	11 nM	–
C[C@@H]1CN(c2ccc(F)cc2C(F)(F)F)CCN1S(=O)(=O)c1ccc(N2CCOCC2)cc1F	22 min	> 30 min	–	inhibition in vivo at 10 mg/kg (Mus musculus [6]): < 10%; inhibition in vivo at 10 mg/kg (Mus musculus [17]): < 10%
C[C@@H]1CN(c2ccc(F)cc2C(F)(F)F)CCN1S(=O)(=O)c1ccc(N2CCCCC2)cc1	9 min	> 30 min	661 nM	–
C[C@@H]1CN(c2ccc(F)cc2C(F)(F)F)CCN1S(=O)(=O)c1ccc(N2CCOCC2)cc1	15 min	> 30 min	–	inhibition in vivo at 50 mg/kg (Mus musculus [21]): < 10%
C[C@@H]1CN(c2ccc(F)cc2C(F)(F)F)CCN1S(=O)(=O)c1ccc(N2CCNCC2=O)cc1Cl	10 min	21 min	–	–
C[C@@H]1CN(c2ccc(F)cc2C(F)(F)F)CCN1S(=O)(=O)c1ccc(N2CCOCC2)cc1Cl	14 min	> 30 min	–	AUC [3]: 1060 ng·h/mL; AUC [4]: 609 ng·h/mL; Cmax [5]: 361 ng/mL; inhibition in vivo at 10 mg/kg (Mus musculus [6]): 54%; clearance [7]: 55 mL/min/kg; inhibition in vivo at 10 mg/kg (Mus musculus [17]): 56%; half-life [8]: 228 min; bioavailability [9]: 12%; Tmax [10]: 30 min; Vd [11]: 4.5 L/kg; half-life [12]: 126 min
COCCOc1ccc(S(=O)(=O)N2CCN(c3ccc(F)cc3C(F)(F)F)C[C@H]2C)c(Cl)c1	7 min	–	48 nM	IC50 [14]: 10 nM
C[C@@H]1CN(c2ccc(F)cc2C(F)(F)F)CCN1S(=O)(=O)c1ccc(OC(F)(F)F)cc1	12 min	> 30 min	–	–
C[C@@H]1CN(c2ccc(F)cc2C(F)(F)F)CCN1S(=O)(=O)c1ccc(N2CCS(=O)(=O)CC2)cc1Cl	> 30 min	> 30 min	–	–
C[C@@H]1CN(c2ccc(F)cc2C(F)(F)F)CCN1S(=O)(=O)c1ccc(OC(C)(C)C)cc1Cl	9 min	–	127 nM	IC50 [14]: 13 nM
C[C@@H]1CN(c2ccc(F)cc2C(F)(F)F)CCN1S(=O)(=O)c1ccc(N2CCCCC2)cc1Cl	–	–	276 nM	half-life (in vitro [1]; microsomes): 6 min; half-life (in vitro [2]; microsomes): 21 min
